Assay [1] relates to Toxoplasma gondii. Put plainly: Inhibition of Toxoplasma gondii RH replication in human foreskin fibroblasts incubated for 24 hrs with drug after 2 hrs postinfection by immunofluorescence microscopy.
Assay [2] relates to Toxoplasma gondii. Put plainly: Susceptibility of Toxoplasma gondii lacZ-transfected RH strain in human foreskin fibroblasts assessed as growth at 0.1 uM to 0.01 uM after 30 hrs by colorimetric assay. Type of assay: functional. Summed up: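 HFF infected with β-galactosidase-expressing RH strain and exposed to 1-hydroxy-2-alkyl-4(1H)quinolone alkyl derivatives at 0.1 and 0.01 μM. Replication quantified by colorimetric β-galactosidase assay with chlorophenol red-β-D-galactopyranoside substrate.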

The test system of assay [3] is Plasmodium falciparum. Put plainly: Inhibition of Plasmodium falciparum trophozoite replication after 36 hrs by fluorometric assay. Type of assay: functional, organism-based. An outline of the steps: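 FCBR young trophozoites (2% initial parasitemia) in RPMI 1640 with 10% human plasma and group A erythrocytes, gassed 90% N2/5% O2/5% CO2, exposed 36 h to 1 μM-1 nM. Erythrocytes lysed with saponin, pellets solubilized in guanidium-HCl/sodium acetate, stained with Hoechst 33258, read at 340/460 nm in triplicate. 2 μM chloroquine defined background.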

The subject of a further assay is HFF. Put plainly: Inhibitory effect on metabolic activity of HFF cells upto 10 uM by Alamar Blue assay. The class given is functional, cell-based. As to conditions: Homo sapiens. (The colour change of resazurin is a common sign of viable cells or microbes.)
Assay [4] has as its system Toxoplasma gondii. In words: Effect on Toxoplasma gondii RH growth in human foreskin fibroblasts incubated with 0.1 uM for 24 hrs assessed as recovery after 72 hrs without drug. The class given is functional.
Assay [5] deals with Toxoplasma gondii. In words: Inhibition of Toxoplasma gondii RH replication in human foreskin fibroblasts incubated for 24 hrs with drug after 2 hrs postinfection by immunofluorescence microscopy. The class given is functional, organism-based.
Assay [6] concerns Toxoplasma gondii. Put plainly: Inhibition of Toxoplasma gondii RH replication in human foreskin fibroblasts incubated for 24 hrs with drug after 36 hrs postinfection by immunofluorescence microscopy. Type of assay: functional, organism-based.
The subject of assay [7] is Toxoplasma gondii. Put plainly: (§1) Effect on Toxoplasma gondii RH growth in human foreskin fibroblasts incubated with 0.1 uM for 24 hrs after 6 hrs postinfection assessed as recovery after 72 hrs without drug. Type of assay: functional.
Assay [8] concerns Toxoplasma gondii. In words: Inhibition of Toxoplasma gondii lacZ-transfected RH strain in human foreskin fibroblasts assessed as beta galactosidase activity after 30 hrs by colorimetric assay. The class given is functional, organism-based. Summed up:
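lacZ-expressing RH tachyzoites (1 × 10^4/well) infected HFF for 4 h at 37°C in 1% DMEM without phenol red, washed, then exposed in duplicate to 1, 0.1, 0.01 and 0.001 μM with 100 μM chlorophenol red-β-D-galactopyranoside (final) at 37°C. Absorbance at 570 and 630 nm read at 30 h postinfection.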

Assay [9] relates to Toxoplasma gondii. The assay is described as §1. The class given is functional. The source holds these as a separate data set.
For assay [10], the system named is Toxoplasma gondii. In words: Inhibition of invasion of Toxoplasma gondii RH in human foreskin fibroblasts assessed as decreased infection rate pretreated with 1 to 1000 nM after 2 hrs before infection. The class given is functional, organism-based. An outline of the steps:
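Extracellular tachyzoites pretreated 2 h with 1 to 1,000 nM before infecting HFF; infection rate compared with untreated parasites.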

Assay [11] relates to Toxoplasma gondii. Put plainly: Effect on Toxoplasma gondii RH growth in human foreskin fibroblasts incubated with 1 uM for 24 hrs assessed as recovery after 72 hrs without drug. The class given is functional.
The test system of assay [12] is Plasmodium falciparum. In words: Reduced parasitaemia in Plasmodium falciparum FCBR ring stage parasites. Type of assay: functional, organism-based. An outline of the steps: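 Sorbitol-synchronized FCBR ring-stage cultures (initial parasitemia 3.2%) in T25 flasks, exposed 48 h to 1 μM, 100 nM, 10 nM and 1 nM. Parasitemia counted on Giemsa-stained blood smears relative to DMSO control.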

IC50 and Activity data for six compounds are collected here from ChEMBL document CHEMBL1147098, “Growth inhibition of Toxoplasma gondii and Plasmodium falciparum by nanomolar concentrations of 1-hydroxy-2-dodecyl-4(1H)quinolone, a high-affinity inhibitor of alternative (type II) NADH dehydrogenases” (Antimicrob Agents Chemother, 2007).

In general, IC50 refers to the concentration that inhibits the measured activity by half.

The source made the active and inactive calls. No cut-off for these calls is given here.

`O=C1C(O)=C([C@H]2CC[C@H](c3ccc(Cl)cc3)CC2)C(=O)c2ccccc21` [ATOVAQUONE] registered an IC50 with Toxoplasma gondii [1] of 9 nM.
Turning to `CCCCCCCCCCCCc1cc(=O)c2ccccc2n1O`, the Activity in the assay on Toxoplasma gondii [2] was 42.6%; in the assay on Toxoplasma gondii [4], 49.3%; in the assay with Toxoplasma gondii [7], 65.8%; in the assay with Toxoplasma gondii [9], 65.8%; in the assay on Toxoplasma gondii [11] it was 2.9%. Also, the IC50 with Plasmodium falciparum [3] came out at 14 nM; with Toxoplasma gondii [5], 2.4 nM; in the assay on Toxoplasma gondii [6] it was 4 nM; with Toxoplasma gondii [8], 3.7 nM; in the assay on Plasmodium falciparum [12], 54.7 nM. Further, the outcome with HFF and in the assay on Toxoplasma gondii [10] was inactive.
As for `CCCCCc1cc(=O)c2ccccc2n1O`, in the assay on Toxoplasma gondii [2], the Activity turned out to be 98.2%.
Regarding `CCCCCCc1cc(=O)c2ccccc2n1O`, the Activity in the assay on Toxoplasma gondii [2] is reported as 16.3%.
Still for that read-out and setting: the value for `CCCCCCCCCCCCCCc1cc(=O)c2ccccc2n1O` was 37.9%; that for `CCCCCCCCc1cc(=O)c2ccccc2n1O` was 14.8%.
